According to ChEMBL document CHEMBL2331450, “Potent BRAF kinase inhibitors based on 2,4,5-trisubstituted imidazole with naphthyl and benzothiophene 4-substituents” (Bioorg Med Chem, 2013):
pIC50: −log10 of the molar value.

Key:
[1] = molecular target: T1, Serine/threonine-protein kinase B-raf (Homo sapiens, UniProt P15056, V600E); assay: Inhibition of BRAF V600E mutant in human WM266.4 cells assessed as inhibition of ERK phosphorylation after 6 hrs by DELFIA assay; assay type: cell-based
Procedure, shortened: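 In BRAF-dependent WM266.4 cells, inhibition of ERK phosphorylation measured in a cellular assay and reported as IC50.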

[2] = Antiproliferative activity against human WM266.4 cells after 6 days by SRB assay; assay type: functional; conditions: WM 266-4, 144 h
Procedure, shortened: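 BRAF-dependent WM266.4 melanoma cells; growth inhibition read by SRB staining and reported as GI50.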

[3] = molecular target: T1, Serine/threonine-protein kinase B-raf; assay: Inhibition of human recombinant N-terminal His-tagged BRAF V600E mutant expressed in Sf9 cells using GST-tagged MEK1 and ATP as substrate incubated for 10 mins prior to ATP addition measured after 45 mins by DELFIA assay
Procedure, shortened: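 Enzyme assay with the V600E BRAF mutant in vitro; inhibition reported as IC50.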

T1 sequence (P15056 2-766 V600E limits assumed): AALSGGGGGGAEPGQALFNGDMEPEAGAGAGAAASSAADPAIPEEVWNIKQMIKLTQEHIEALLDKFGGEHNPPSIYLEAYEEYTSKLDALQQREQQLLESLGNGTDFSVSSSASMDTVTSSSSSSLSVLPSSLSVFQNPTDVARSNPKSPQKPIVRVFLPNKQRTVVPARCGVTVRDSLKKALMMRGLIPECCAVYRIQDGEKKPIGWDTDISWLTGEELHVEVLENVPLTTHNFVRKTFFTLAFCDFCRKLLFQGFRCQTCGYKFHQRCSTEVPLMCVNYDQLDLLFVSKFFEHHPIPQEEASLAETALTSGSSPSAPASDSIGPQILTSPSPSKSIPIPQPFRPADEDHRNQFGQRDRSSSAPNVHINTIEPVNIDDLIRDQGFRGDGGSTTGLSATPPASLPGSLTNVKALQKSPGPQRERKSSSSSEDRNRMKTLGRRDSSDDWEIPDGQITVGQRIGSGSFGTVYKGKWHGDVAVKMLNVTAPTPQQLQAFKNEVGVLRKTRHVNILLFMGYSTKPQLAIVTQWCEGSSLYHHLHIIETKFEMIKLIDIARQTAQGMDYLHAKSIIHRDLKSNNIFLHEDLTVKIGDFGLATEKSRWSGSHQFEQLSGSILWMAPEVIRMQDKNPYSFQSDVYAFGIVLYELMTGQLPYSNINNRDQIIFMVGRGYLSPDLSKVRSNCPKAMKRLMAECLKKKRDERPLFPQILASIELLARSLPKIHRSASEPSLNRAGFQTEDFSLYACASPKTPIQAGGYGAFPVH

| SMILES | pIC50 [1] | GI50 [2] [µM] | pIC50 [3] |
| --- | --- | --- | --- |
| CN(C)CCOc1ccc(-c2nc(-c3ccc4c(O)c(F)ccc4c3)c(-c3ccncc3)[nH]2)cc1 | 6.60 | 11 | 7.54 |
| CN(C)CCOc1ccc(-c2nc(-c3ccc4c(CO)coc4c3)c(-c3ccncc3)[nH]2)cc1 |  |  | < 5.00 |
| CN(C)CCOc1ccc(-c2nc(-c3ccc4cc(O)ccc4c3)c(-c3ccncc3)[nH]2)cc1 | 4.85 | 4.3 | 5.06 |
| CN(C)CCOc1ccc(-c2nc(-c3ccc4c(=O)[nH]ccc4c3)c(-c3ccncc3)[nH]2)cc1 |  |  | < 5.00 |
| CCC(O)c1csc2cc(-c3nc(-c4ccc(OCCN(C)C)cc4)[nH]c3-c3ccncc3)ccc12 (racemic) |  |  | < 5.00 |
| CN(C)CCOc1ccc(-c2nc(-c3ccc4c(C(O)C(F)(F)C(F)(F)F)csc4c3)c(-c3ccncc3)[nH]2)cc1 (racemic) |  |  | < 5.00 |
| CN(C)CCOc1ccc(-c2nc(-c3ccc(Cl)c(Cl)c3)c(-c3ccncc3)[nH]2)cc1 | 5.23 | 1.6 | 6.24 |
| CN(C)CCOc1ccc(-c2nc(-c3ccc4c(C=O)csc4c3)c(-c3ccncc3)[nH]2)cc1 |  |  | < 5.00 |
| CN(C)CCOc1ccc(-c2nc(-c3ccc4c(C(N)=O)coc4c3)c(-c3ccncc3)[nH]2)cc1 |  |  | < 5.00 |
| CN(C)CCOc1ccc(-c2nc(-c3ccc4c([C@@H](O)C(F)(F)F)csc4c3)c(-c3ccncc3)[nH]2)cc1 | 5.64 | 2.1 | 6.72 |
| CN(C)CCOc1ccc(-c2nc(-c3ccc4sc(C(O)C(F)(F)F)cc4c3)c(-c3ccncc3)[nH]2)cc1 (racemic) |  |  | < 5.00 |
| CN(C)CCOc1ccc(-c2nc(-c3ccc4ccc(=O)[nH]c4c3)c(-c3ccncc3)[nH]2)cc1 |  |  | < 4.00 |
| CN(C)CCOc1ccc(-c2nc(-c3ccc4c(O)c(Cl)ccc4c3)c(-c3ccncc3)[nH]2)cc1 | 5.90 | 1.1 | 7.38 |
| CN(C)CCOc1ccc(-c2nc(-c3ccc4c(C(O)C(F)(F)F)csc4c3)c(-c3ccncc3)[nH]2)cc1 (racemic) | 5.57 | 3.1 | 6.48 |
| CN(C)CCOc1ccc(-c2nc(-c3ccc4cc(C(=O)O)ccc4c3)c(-c3ccncc3)[nH]2)cc1 |  |  | < 5.00 |
| CN(C)CCOc1ccc(-c2nc(-c3ccc4c(O)cccc4c3)c(-c3ccncc3)[nH]2)cc1 | 6.41 | 0.22 | 8.05 |
| CN(C)CCOc1ccc(-c2nc(-c3ccc4cc(F)ccc4c3)c(-c3ccncc3)[nH]2)cc1 |  |  | < 5.00 |
| CCCSc1csc2cc(-c3nc(-c4ccc(OCCN(C)C)cc4)[nH]c3-c3ccncc3)ccc12 | 4.51 | 2.3 | 5.03 |
| CN(C)CCOc1ccc(-c2nc(-c3ccc4[nH]c(=O)ccc4c3)c(-c3ccncc3)[nH]2)cc1 |  |  | < 4.00 |
| CN(C)CCOc1ccc(-c2nc(-c3ccc4c([S+](C)[O-])csc4c3)c(-c3ccncc3)[nH]2)cc1 (configuration not stated) |  |  | < 5.00 |
| CCC[S+]([O-])c1csc2cc(-c3nc(-c4ccc(OCCN(C)C)cc4)[nH]c3-c3ccncc3)ccc12 (configuration not stated) |  |  | < 5.00 |
| CN(C)CCOc1ccc(-c2nc(-c3ccc4ccc(O)cc4c3)c(-c3ccncc3)[nH]2)cc1 | 5.44 | 3.2 | 5.85 |
| CSc1csc2cc(-c3nc(-c4ccc(OCCN(C)C)cc4)[nH]c3-c3ccncc3)ccc12 |  |  | 4.85 |
| CN(C)CCOc1ccc(-c2nc(-c3ccc4c(N)nccc4c3)c(-c3ccncc3)[nH]2)cc1 | 5.29 | 5.7 | 5.96 |
| CN(C)CCOc1ccc(-c2nc(-c3ccc(F)c(Cl)c3)c(-c3ccncc3)[nH]2)cc1 |  |  | < 5.00 |
| CN(C)CCOc1ccc(-c2nc(-c3ccc(C(O)C(F)(F)F)cc3)c(-c3ccncc3)[nH]2)cc1 (racemic) |  |  | < 5.00 |
| CN(C)CCOc1ccc(-c2nc(-c3ccc4c(CO)csc4c3)c(-c3ccncc3)[nH]2)cc1 |  |  | < 5.00 |
